Experimental data reported in the RNAGym collection of RNA variant scans (doi:10.1038/nmeth.2970).

B1: NELF-E aptamer (parent)
chain: CCCAACGACUGCCGAGCGAGAUUACGCUUGAGCGCCCCACUGAGGAUGCCCACGGGCGAUUGGGGCACGG

Variants of: B1
Assay: HiTS-RAP
Conditions: with NELF-E (Drosophila)
Summary of the method: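 Aptamer DNA templates bearing a T7 promoter and a ter site were sequenced on an Illumina GAIIx flowcell. T7 RNA polymerase then transcribed them in situ, and GST-Tus halted transcription over 30 minutes at 37°C. After a 30-minute room-temperature equilibration with NELF-E-mOrange at 0.064 to 1000 nM in HEPES binding buffer, clusters were imaged, using only the first binding curve. Intensities normalised to sequencing intensity were averaged per sequence and fitted with weighted Hill fits to give Kd, retaining only fits whose variance stayed under 1,000,000.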
With A4G C36A the Kd was 7.98 nM. Variant A8G A21G has a Kd of 6.28 nM. In the case of C35G, the Kd is reported as 6.51 nM. C13G C25U was tested, and the Kd was 5.55 nM. Work on U23G G63U yielded a Kd of 12.9 nM. For U23G G63A, the Kd was 20.3 nM. C13G A19U showed a Kd of 4.52 nM. For G7U G32A, the Kd was 4.74 nM. In the case of C6U G56U, the Kd is reported as 6.57 nM. Variant U23G U60G has a Kd of 4.68 nM. Work on A15G G16A yielded a Kd of 8.29 nM. Variant U23G G44U has a Kd of 6.93 nM. U22G C33U gave a Kd of 5.57 nM. Variant C17G A21G has a Kd of 6.68 nM. In the case of U22G G44U, the Kd is reported as 17.2 nM. C9G G16A gave a Kd of 5.72 nM. A5G G54A showed a Kd of 12.9 nM. Work on A24G G30U yielded a Kd of 7.16 nM. U22G U60A gave a Kd of 9.43 nM. U23G G48A gave a Kd of 11 nM. U23G G48U showed a Kd of 7.64 nM. In the case of U10G A46G, the Kd is reported as 38.8 nM. A5U A19G was tested, and the Kd was 7.47 nM. A5G G34A showed a Kd of 5.89 nM. For A4U A19G, the Kd was 6.92 nM. In the case of C13G G16A, the Kd is reported as 6.87 nM. In the case of C9G G56A, the Kd is reported as 7.64 nM. For C6G G55A, the Kd was 6.61 nM. U29A C53U showed a Kd of 5.35 nM. A5U G56U was tested, and the Kd was 6.51 nM. Variant C13G A46G has a Kd of 47.3 nM. A24G C35U was tested, and the Kd was 9.45 nM. With U22A the Kd was 5.46 nM. U29G G32A showed a Kd of 5.37 nM. In the case of A4G A24U, the Kd is reported as 6.89 nM. U41G G55C gave a Kd of 6.95 nM. Variant A8U C9U has a Kd of 6.55 nM. C9G A67G showed a Kd of 6.17 nM. G18A A19C showed a Kd of 6.3 nM. A5U U29G gave a Kd of 5.91 nM. Work on A5G G56A yielded a Kd of 11.2 nM. G7U A19U was tested, and the Kd was 6.31 nM. A19U U22G gave a Kd of 6 nM. With C9G C25G the Kd was 6.33 nM. In the case of A4G C33G, the Kd is reported as 5.81 nM. G7U G65U showed a Kd of 7.38 nM. G16U U22G showed a Kd of 6.64 nM. Variant A39U C66U has a Kd of 21.2 nM. With C6G U10G the Kd was 4.77 nM. Variant C6G U10C has a Kd of 5.34 nM. C13G G64C showed a Kd of 5.83 nM. U10G G44U gave a Kd of 9.69 nM. In the case of G16U G42A, the Kd is reported as 36.6 nM. Work on C6G A19G yielded a Kd of 5.53 nM. For A19G A67U, the Kd was 5.89 nM. A4G G55U was tested, and the Kd was 7.68 nM. A4U U29G gave a Kd of 5.91 nM. G7A A8G was tested, and the Kd was 6.39 nM. U29G A67G was tested, and the Kd was 5.86 nM. With U10G A31U the Kd was 5.87 nM. In the case of C9G U28C, the Kd is reported as 9.43 nM. U29A U41C showed a Kd of 79.2 nM. With A8U G62U the Kd was 10 nM. A43C showed a Kd of 76 nM. Work on C12G C40U yielded a Kd of 126 nM. For C13G G14U, the Kd was 5.85 nM. U29G G64A showed a Kd of 7.34 nM. Work on A8U A43U yielded a Kd of 104 nM. Variant G48A has a Kd of 9.57 nM. For U29G C40G, the Kd was 5.85 nM. For C13G U29G, the Kd was 4.95 nM. In the case of C13G U29C, the Kd is reported as 4.94 nM. Variant G18A G26A has a Kd of 6.84 nM. Work on C12G G14U yielded a Kd of 6.28 nM. Work on C6U A8G yielded a Kd of 6.02 nM. C13U C25G gave a Kd of 4.69 nM. C17U A43G was tested, and the Kd was 20.5 nM. U22G U29C showed a Kd of 5.92 nM. U23G C36G was tested, and the Kd was 5.58 nM. U23G C36A was tested, and the Kd was 8.43 nM. Work on G14A G30A yielded a Kd of 5.61 nM. U28C A52U gave a Kd of 32.7 nM. Variant U22G G30A has a Kd of 5.32 nM. C17G C25U showed a Kd of 5.39 nM. For A4G U61G, the Kd was 9.81 nM. With C13G C35U the Kd was 14.4 nM. Variant A5U U61C has a Kd of 85.8 nM. U23G G42U showed a Kd of 13.1 nM. Work on C13U A39G yielded a Kd of 7.82 nM. G32A showed a Kd of 4.35 nM. In the case of G14C, the Kd is reported as 5.95 nM. For U29G G48A, the Kd was 11.3 nM. With A8U A15U the Kd was 7.15 nM. With G16U A19U the Kd was 5.21 nM. G11U G26U was tested, and the Kd was 6.79 nM. U10G A39C showed a Kd of 19.7 nM. Variant C12G C36U has a Kd of 7.29 nM. For A5C U22G, the Kd was 6.87 nM. C13G A39U gave a Kd of 19 nM. G14U C33U was tested, and the Kd was 5.15 nM. In the case of C12G A21G, the Kd is reported as 7.12 nM. G14A A39G was tested, and the Kd was 9.46 nM. With G11U G14U the Kd was 6.82 nM. Work on C51U yielded a Kd of 6.66 nM. G7U A52G showed a Kd of 4.13 nM. C37U was tested, and the Kd was 11.1 nM. With C17G A24G the Kd was 5.52 nM. C6A C13G was tested, and the Kd was 5.49 nM. G14A A19G showed a Kd of 5.88 nM. Work on A8G A67U yielded a Kd of 6.63 nM. Work on A8G A67G yielded a Kd of 6.62 nM. With A8U G11U the Kd was 6.61 nM. With G26A U29G the Kd was 5.28 nM. C51U A52G was tested, and the Kd was 7.06 nM. Work on C27U U28G yielded a Kd of 5.03 nM. G14U G55A was tested, and the Kd was 7.48 nM. A5U C13G gave a Kd of 5.56 nM. With U41G G56A the Kd was 5.81 nM. U10G C37A gave a Kd of 14.8 nM. For U10G G14A, the Kd was 5.01 nM. For A5G C13G, the Kd was 5.6 nM. G14U G54A was tested, and the Kd was 12.6 nM. C13G A43U was tested, and the Kd was 27.8 nM. A4U G65A gave a Kd of 5.54 nM. For G7A G16U, the Kd was 5.55 nM. C6G G32A was tested, and the Kd was 4.6 nM. For G11U G16A, the Kd was 6.06 nM. For C12U G14U, the Kd was 8.16 nM. In the case of U10G C50U, the Kd is reported as 14 nM. Work on A31U C53U yielded a Kd of 3.69 nM. In the case of C9G G55U, the Kd is reported as 8.84 nM. A31G A67U showed a Kd of 10.7 nM. C9G A59U showed a Kd of 30.4 nM. U61G G62U gave a Kd of 5.22 nM. With G14U G20A the Kd was 6.93 nM. A24U U41G gave a Kd of 6.61 nM. Variant U23G G45U has a Kd of 6.11 nM. For A4U C12G, the Kd was 5.79 nM. In the case of C53A, the Kd is reported as 4.92 nM. Work on A8G G42A yielded a Kd of 44.1 nM. U23G C50G was tested, and the Kd was 5.73 nM. Work on G16U G63A yielded a Kd of 15.2 nM. Variant C12G U28A has a Kd of 6.47 nM. Work on U22G C37U yielded a Kd of 12.7 nM. Variant U41G A67U has a Kd of 7 nM. For A19U A24G, the Kd was 5.61 nM. For G7U U10A, the Kd was 7.85 nM. C9G C36U was tested, and the Kd was 8.98 nM. Variant C17G C40G has a Kd of 5.54 nM. For A5G U23G, the Kd was 6.21 nM. Variant U29G C51U has a Kd of 8.19 nM. U41A A52U gave a Kd of 81 nM. For G16A U23G, the Kd was 6.04 nM. Variant C6G G62U has a Kd of 7.26 nM. Work on G11A A31G yielded a Kd of 10.9 nM. With A5G G18U the Kd was 6.11 nM. With A5G G55A the Kd was 11.2 nM. Variant G14U G18U has a Kd of 7.17 nM. G7U U28C showed a Kd of 9.32 nM. A4G A21U gave a Kd of 5.84 nM. In the case of A4G A21G, the Kd is reported as 6 nM. In the case of U29G A43U, the Kd is reported as 44 nM. In the case of U22G U61G, the Kd is reported as 9.56 nM. U10G A67G showed a Kd of 5.45 nM. With U61C A67G the Kd was 68.2 nM. Work on A4G A52U yielded a Kd of 18.3 nM. Variant G11U C51U has a Kd of 6.67 nM.
